A short description of this data set: Toxicity liver stage against HepG2, at 10uM. It counts as cell-based. Further details: test concentration 10 uM, cell line HepG2-A16-CD81EGFP. As to conditions: human, HepG2-A16-CD81EGFP cells; read-out: INHIBITION
The gist of the method: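 Uninfected HepG2-A16-CD81EGFP cells, 3 × 10^3 per well, 1536-well, plated on prespotted compound at 10 μM final, parasite-free screening media added to match infected plates; puromycin 10 μM positive, DMSO 0.5% negative; run in parallel with 48 h PbLuc assay at 37 °C, 5% CO2; viability by CellTiter-Glo luminescence, normalized to controls.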
With `Cn1c(CC2CCS(=O)(=O)C2)nnc1SCCOc1cccc(Cl)c1` (stereo not given), the cytotoxicity at 10 µM came to 14.4%.
For `Cc1ccc(C(C)NC(=O)N2CCNC(=O)CC2)cc1F` (stereo not given), the cytotoxicity at 10 µM amounted to 18.9%.
The value for `CC(=O)N1CCCC2(CCC(=O)N2Cc2cccnc2)C1` (stereo not given) was 7.59%; that for `Cc1ccc(N2CCN(C(=O)[C@@H]3CCC(=O)N3)CC2=O)cc1` was -4.18%; that for `COc1ccc(CN2C[C@@H]3COC[C@]3(CN(C)C)C2)cc1` was -1.75%.
The value for `COCCN1CCCC(c2cncc(Oc3ccccc3OC)n2)C1` (stereo not given) was -22.8%; that for `COc1ccc(CN2C[C@H]3C[C@H](CN(C)C)O[C@H]3C2)cc1` was -7.4%.
As to `CC(C)C(=O)NS(=O)(=O)c1ccc(C#N)cc1C(F)(F)F`, the cytotoxicity at 10 µM is -12.3%.
For `COc1cc(-c2nc3c([nH]2)CCCNC3=O)cc(OC)c1OC` the value was 9.62%; for `COCCn1ccnc1C1CCN(Cc2ccccc2C#N)CC1`, -10.2%; for `Cn1ncc(C(=O)OCC2CC(=O)N(c3ccccc3)C2)c1C(F)F` (stereo not given), 1.93%.
The value for `Cc1noc(C)c1CCN1CCCC1c1nc2cc(F)ccc2[nH]1` (stereo not given) was 9.3%; that for `O=C(Nc1ccccc1CCO)c1cccc(CN2CC[C@H](O)C2)c1` was 8.77%.
For the molecule `CN1N=C(C(=O)N2CCCC(CCc3cccc(F)c3)C2)CCC1=O` (stereo not given), the cytotoxicity at 10 µM was -3.42%.
For the molecule `CC(NC1CCN(CCS(C)(=O)=O)CC1)c1cnn(C(C)C)c1` (stereo not given), the cytotoxicity at 10 µM is -0.132%.
On to `O=C(c1ccsc1)N1CCC2(CCN2Cc2ccc(F)cc2)C1` (stereo not given), for which the cytotoxicity at 10 µM was -144%.
Regarding `CN(CCCn1cnc2c(N)ncnc21)Cc1ccccc1`, the cytotoxicity at 10 µM is -4.87%.
On to `CC1CCN(CCNC(=O)C2CCN(C(=O)C(C)(C)C)CC2)CC1`, for which the cytotoxicity at 10 µM is 6.81%.
In the case of `Cn1ccnc1CN1CCC2(CC(=O)N(c3cccc(F)c3)C2)C1` (stereo not given), the cytotoxicity at 10 µM amounted to 6.97%.
As for `CCc1c(C(=O)N2CCC3(CCCN(CCO)C3=O)C2)csc1C` (stereo not given), the cytotoxicity at 10 µM is -128%.
With `CN(C)S(=O)(=O)NCc1cccnc1Oc1ccccc1`, the cytotoxicity at 10 µM turned out to be 1.6%.
As to `O=C(NCC(O)(c1ccco1)C1CC1)c1c(F)cccc1Cl` (stereo not given), the cytotoxicity at 10 µM is -2.69%.
Regarding `O=C(c1cc[nH]n1)N1CCOCC2(C1)CN(c1ccccc1)C(=O)CO2` (stereo not given), the cytotoxicity at 10 µM was -4.96%.
Regarding `CCNc1cc2c(nn1)CCN(C(=O)c1cc3ccccc3o1)C2`, the cytotoxicity at 10 µM was found to be 3.88%.
The value for `CC(=O)NC1CCCN(C(=O)NCc2cc[nH]n2)C1` (stereo not given) was -11.5%.
For `COCCN(C)C(=O)c1nc2c(s1)CCCN2S(C)(=O)=O` the value was -143%; for `CN1CCN2CCN(C(=O)c3cnn4cc(CCO)cnc34)CC2C1` (stereo not given), 7.04%; for `O=C(NCCn1ccnc1)NCC(c1ccco1)N1CCCC1` (stereo not given), 2.01%.
`CCNc1cc2c(nn1)CCN(C(=O)c1cc3ccccc3[nH]c1=O)C2`: the cytotoxicity at 10 µM is -1.41%.
Consider `CC(=O)c1cc(C(=O)N2CCC(CC(C)C)C2)c(=O)[nH]c1C` (stereo not given), for which the cytotoxicity at 10 µM stood at 4.4%.
For `CC(NCCCn1cccn1)c1ccc(N2CCCS2(=O)=O)cc1` (stereo not given) the value was -0.828%; for `Cc1nccn1CCC(=O)N1CCCN(CCCc2ccccc2)CC1`, -13.6%; for `CCN(CC)c1ccc(NS(=O)(=O)c2cccnc2)cn1`, 3.8%.
`Cc1cc(NCCN)nc(-c2ccccc2O)n1`: the cytotoxicity at 10 µM came out at 7.61%.
Take `Cc1cccc(N2CCCC3(C2)CN(S(C)(=O)=O)CCO3)c1` (stereo not given): the cytotoxicity at 10 µM was found to be 10.2%.
For `Cc1cnc(CNC(=O)[C@@H]2CC[C@@H]3[C@@H](CCN3Cc3ccco3)O2)cn1` the value was 0.296%; for `Cc1ccc(C(=O)N(C)Cc2ccc(Br)s2)c(=O)[nH]1`, 5.02%.
The value for `CNc1cc(C)nc(-c2cc(NC)nc3[nH]ccc23)n1` was -3.92%; that for `CC(NC(=O)N(C)Cc1ccc2c(c1)OCCO2)c1nncn1C` (stereo not given) was -2.25%.
In the case of `CCOc1ccc(NCC(=O)NCC(=O)N2CCCC2)c(C(F)(F)F)c1`, the cytotoxicity at 10 µM was -12.8%.
In the case of `O=C(NCCCN1CCOCC1)C1CCCN(Cc2ccco2)C1` (stereo not given), the cytotoxicity at 10 µM was -0.911%.
For `CN(C)CCCC(=O)N1C[C@@H]2CC[C@H]1CN(Cc1ccccc1)C2` the value was -5.39%.
Take `O=C(NCc1ncc(-c2ccccc2)o1)NC1CCC(O)CC1` (stereo not given): the cytotoxicity at 10 µM is -41.8%.
Consider `COCC1CCN(S(=O)(=O)N2C[C@@H](C)[C@](O)(C3CC3)C2)CC1`, for which the cytotoxicity at 10 µM was determined as 0.23%.
As to `O=C(c1ccccc1N1CCOCC1)N1CCCC1Cn1cccn1` (stereo not given), the cytotoxicity at 10 µM is -7.44%.
Regarding `Cc1ccc(N(CC(=O)NCc2nnc3n2CCC3)S(C)(=O)=O)cc1`, the cytotoxicity at 10 µM is -4.66%.
On to `O=C(c1cccnc1OCC(F)(F)F)N1CCCn2ncnc21`, for which the cytotoxicity at 10 µM was -6.47%.
The value for `CNc1ncc(C(=O)N2CCOC(C(=O)Nc3ccccc3)C2)cn1` (stereo not given) was -4.35%.
For `CN(Cc1ccc(C#N)cc1)C(=O)c1ccn(C)c(=O)c1` the value was -2.81%; for `O=C(CNC(=O)c1ccoc1)NC(c1ccc(F)cc1)C(F)(F)F` (stereo not given), -2.51%.
For `COCCN1C[C@H]2[C@@H](C1)N(C(=O)c1cccc(OC)c1)CC[C@H]2OC`, the cytotoxicity at 10 µM was found to be 3.56%.
The value for `c1cnc(N2CCO[C@H]3[C@H](OCC4CC4)CC[C@@H]32)nc1` was 5.88%.
For `c1ccc2[nH]c(C3CCN(Cc4nnc(C5CC5)o4)CC3)cc2c1`, the cytotoxicity at 10 µM was 3.65%.
For `O=S(=O)(Nc1cnc(N2CCOCC2)nc1)c1cccc(F)c1` the value was -19.2%; for `N#Cc1cc(C(F)(F)F)ccc1NCC1CCS(=O)(=O)CC1`, 10.2%.
On to `O=S1(=O)[C@@H](c2ccccc2)[C@H](CO)CN1C1CC1`, for which the cytotoxicity at 10 µM is -4.83%.
The value for `O=C(Cn1cc(C(=O)O)ccc1=O)Nc1ccc(Cl)cc1F` was -6.94%.
The value for `CCc1noc(C2CCCCN2C(=O)c2ccc3c(c2)OCO3)n1` (stereo not given) was 1.75%; that for `COC1(CNC(=O)c2cccc(C#N)c2)CCSC1` (stereo not given) was -7.93%; that for `O=C1N(Cc2cccc(F)c2F)CCCC1(O)CNCc1ccccc1` (stereo not given) was -9.45%.
The value for `O=C(Cn1ccnc1)N1C[C@@H]2CC[C@H](Oc3ccccc3Cl)[C@@H]2C1` was 11.9%.
Consider `CC1CN(CCOc2ccccc2C#N)CCN1Cc1nccn1C` (stereo not given), for which the cytotoxicity at 10 µM was -10.8%.
Regarding `CC(C)n1ncc2c1NC(=O)CC2c1ccccc1Cl` (stereo not given), the cytotoxicity at 10 µM was 33.5%.
The value for `CCOc1ccc(-c2c(C#N)c(N)nc3c2COCC3)cn1` was -0.339%.
For `O=C(CC1CCN(c2cccnn2)CC1)Nc1nncs1` the value was 1.01%.
For `O=C1CCCN1CCCN1CCCC1Cn1cccn1` (stereo not given) the value was -1.82%.
On to `CCCc1noc(CN2CCC(NC(=O)c3ccc(C)s3)CC2)n1`, for which the cytotoxicity at 10 µM is -5.32%.
For the molecule `Cc1cc(F)ccc1N1CCCC(NC2CCOCC2)C1=O` (stereo not given), the cytotoxicity at 10 µM is -11.3%.
For `Cc1ccn2ncc(C(=O)N3CCCC(c4noc(C)n4)C3)c2n1` (stereo not given) the value was -7.29%; for `Cn1cnnc1C1CCN(C(=O)COCc2ccccc2Cl)CC1`, -6.07%.
As for `CCCn1c(C)c(CC(=O)N(C)CCOC)c2c1CC(C)(C)CC2=O`, the cytotoxicity at 10 µM is -16.6%.
As to `CC1CCc2nc(NC(=O)CN(C)C(=O)c3ccco3)sc2C1` (stereo not given), the cytotoxicity at 10 µM was -11.4%.
Take `CCc1n[nH]c(C2CN(C(=O)c3ccnc(N(C)C)c3)CCO2)n1` (stereo not given): the cytotoxicity at 10 µM came to 6.66%.
`Cc1[nH]c2c(F)cccc2c1CC(=O)NCCCc1csc(N)n1`: the cytotoxicity at 10 µM was -3.57%.
With `Cc1ccc(S(=O)(=O)NC(=O)c2cc(S(C)(=O)=O)ccc2C)s1`, the cytotoxicity at 10 µM was 14.1%.
Turning to `Nc1ncc(C(=O)N2CCN(c3nccs3)CC2)cc1Cl`, the cytotoxicity at 10 µM was -3.78%.
For `Cc1nccn1CCC1CCCCN1C(=O)c1ccc(N(C)C)cc1` (stereo not given) the value was 0.811%; for `CN(CCn1cnnc1)S(=O)(=O)c1ccc(C(F)(F)F)nc1`, 6.71%; for `COc1ccccc1CN1CCC(Cc2cnc(CN(C)C)cn2)CC1`, -6.45%.
On to `O=C1N[C@H]2OCCC[C@H]2[C@H](c2ccccc2)N1`, for which the cytotoxicity at 10 µM was -0.675%.
On to `Cc1nn(C)c(C)c1NC(=O)CN1CCCC1c1c(C)nn(C)c1C` (stereo not given), for which the cytotoxicity at 10 µM is -6.44%.
For `COCC(=O)N1CCC2(C1)c1ccccc1S(=O)(=O)N2CCC(C)C` (stereo not given) the value was -4.26%; for `Cc1cc(C(=O)CN2CCN(c3cnccn3)CC2)c(C)n1C(C)C`, 7.36%.
For `CN(C)[C@@H]1C[C@@H](CO)N(C(=O)Nc2cccc(F)c2F)C1` the value was -0.103%.
The value for `Cn1cc2ncn(CCCOc3cccnc3)c(=O)c2n1` was -5.18%.
Turning to `Cc1nc(C2CCCN(C(=O)c3scnc3C)C2)no1` (stereo not given), the cytotoxicity at 10 µM was -3.18%.
As for `CNc1nc(CNC(=O)Nc2cccc(COCCOC(C)C)c2)cs1`, the cytotoxicity at 10 µM came to 8.77%.
Regarding `CC(C)C1CN(S(=O)(=O)c2cccc(C#N)c2)CCS1` (stereo not given), the cytotoxicity at 10 µM stood at 1.06%.
The value for `C[C@@H](NC(=O)c1cccnc1)c1onc(-c2ccccc2)c1C(=O)O` was 10.1%; that for `Cc1cc(CN2CCC(CNC(=O)C3(c4ccccc4)CC3)C2)[nH]n1` (stereo not given) was -145%.
The value for `O=C1CCC2(CCN(c3ncc(F)cn3)CC2)N1CCN1CCCC1` was 10.5%.
For `NC(=O)NCC1CCCCN1C(=O)c1cc(F)cc(F)c1` (stereo not given) the value was -8.15%; for `Cn1cc(C(=O)Nc2ccc(CN3CCOCC3)cn2)cn1`, 6.95%.
On to `CC(C(=O)Nc1ccccc1Sc1ccccc1)S(C)(=O)=O` (stereo not given), for which the cytotoxicity at 10 µM is -1.7%.
Take `CN(C)C(=O)COCc1cncc2c1CCN(Cc1cnn(C)c1)C2`: the cytotoxicity at 10 µM is -3.48%.
